T cruzi growth-1: T. cruzi intracellular proliferation inhibitors, primary screen, cell-based, beta-gal Tulahuen parasites, NIH3T3 host, luminescence; T. cruzi beta-gal in NIH3T3, GalScreen luminescence, 90 h; inhibition, % at 8.34 µM; 5.9% of 77,000 active;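 active = mean inhibition above about 93%, with at least 55% of replicates each passing it, limit read from the data, passing the limit was not always enough; inconclusive = only one of those two conditions holds; inactive = neither condition holds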
GASC1 inh: inhibitors of GASC-1 (KDM4C) histone demethylase, primary screen, biochemical, single concentration HTS; GST-KDM4C 2-372, H3K9me3 peptide, LANCE TR-FRET; inhibition, % at 12.5 µM; 0.15% of 96,000 active; AID 720574, 2013;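 active = mean replicate inhibition above about 25%, with at least 55% of replicates also reaching it, limit read from the data, passing the limit was not always enough; inconclusive = only one of those two conditions met; inactive = neither condition met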
Target sequence (Q9H3R0 2-372 limits assumed): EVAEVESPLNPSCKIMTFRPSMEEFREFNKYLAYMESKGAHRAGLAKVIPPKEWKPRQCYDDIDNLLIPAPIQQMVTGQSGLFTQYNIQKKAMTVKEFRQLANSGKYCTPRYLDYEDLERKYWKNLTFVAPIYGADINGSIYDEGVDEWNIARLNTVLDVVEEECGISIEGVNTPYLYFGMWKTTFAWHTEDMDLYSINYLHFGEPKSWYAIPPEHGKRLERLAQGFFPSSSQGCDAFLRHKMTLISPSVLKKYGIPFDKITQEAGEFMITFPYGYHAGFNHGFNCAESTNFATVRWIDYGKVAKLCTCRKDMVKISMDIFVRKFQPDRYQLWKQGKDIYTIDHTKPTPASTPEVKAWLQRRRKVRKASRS
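System: N-terminal GST-fused human GASC-1 (KDM4C) fragment, residues 2-372 / Amount: 10 nM GST-KDM4C in enzyme reaction / Also added: H3K9me3 peptide with Fe(II)/2OG / Times: 30 min demethylation and 1 h detection at room temperature / Signal: LANCE TR-FRET / Read-out basis: Fall in 671/618 emission ratio as inhibition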
Pf Dd2 inh: P. falciparum Dd2 growth inhibitors, primary screen, SYBR Green fluorescence, single dose replicates; 72 h; stronger effect = lower value; activity change, % at 10 µM; 2.3% of 94,000 active; AID 1159554, 2015; in the data active = activity change below about -80%; inconclusive = no clear call, values can overlap the other calls
IDH1 R132H inh: inhibitors of IDH1 R132H reductase, primary screen, biochemical, plate reader, single point; diaphorase/resazurin fluorescence, 60 min; inhibition, % at 10 µM; 0.18% of 70,000 active; AID 624101, 2012; in the data active = inhibition above about 34%; inconclusive = no clear call, values can overlap the other calls; inactive = below about 11%;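 note: 0% = DMSO and 100% = no enzyme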
T cruzi growth-2: T. cruzi intracellular proliferation inhibitors, confirmation, cell-based, NIH3T3 host, beta-gal parasite, luminescence, cherry-pick. shares compounds with T cruzi growth-1. T. cruzi beta-gal in NIH3T3, GalScreen luminescence, 90 h. 72% of 5,600 active. inhibition, % at 8.35 µM. AID 651739, 2012;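 active = mean replicate inhibition above about 95% and at least 55% of replicates individually reaching it, limit read from the data; inconclusive = only one of the two criteria is met; inactive = neither criterion is met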
T cruzi growth-3: inhibitors of intracellular T. cruzi replication, confirmation, NIH3T3 host cells, beta-gal parasites, cherry-pick, set 2; T. cruzi beta-gal in NIH3T3, GalScreen luminescence, 90 h; AID 651740, 2012; shares compounds with T cruzi growth-1; 21% of 5,600 active; inhibition, % at 2.09 µM;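 active = mean inhibition above about 95%, with at least 55% of replicates also reaching it, limit read from the data; inconclusive = meets just one of the two conditions; inactive = meets neither condition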;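 note: plate controls were neutral control median for no effect and positive control median for full effect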
NIH3T3 tox: cytotoxicity in mouse NIH/3T3 fibroblasts, confirmation, cytotoxicity control for T. cruzi proliferation inhibitor project, cell-based, cherry-pick, single point | shares compounds with T cruzi growth-1 | NIH/3T3 viability, CellTiter-Glo ATP luminescence, 90 h | cytotoxicity (signal decrease), % at 8.35 µM | 14% of 5,600 active;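 active = mean signal decrease across replicates above about 35% based on untreated-well scatter, with enough replicates individually passing, limit read from the data; inconclusive = no rule stated though some were filed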;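 note: 0% = median of neutral control wells and 100% = median of positive control wells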
NIH3T3 tox 2: NIH/3T3 fibroblast cytotoxicity, confirmation, cytotoxicity control, cell-based, cherry-pick, single point, set 2 | shares compounds with T cruzi growth-1 | inhibition, % at 24.9 µM | NIH/3T3 viability, CellTiter-Glo ATP luminescence, 90 h | AID 651744, 2012 | 56% of 5,600 active;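 active = mean loss of cell viability signal at or above a set limit, and enough replicates individually reaching it; inconclusive = meets only the mean limit or only the replicate share; inactive = meets neither condition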;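 note: 0% = median of neutral control wells and 100% = median of positive control wells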
* marks the source's active call; other numbers are inactive results; ? = inconclusive; nt = no result given. Shown are actives, neighbours in structure and some others; about 5.8% of the full set was active somewhere.

SMILES | T cruzi growth-1 | GASC1 inh | Pf Dd2 inh | IDH1 R132H inh | T cruzi growth-2 | T cruzi growth-3 | NIH3T3 tox | NIH3T3 tox 2
CCCNC(=O)N1CC2(C1)[C@@H](c1ccccc1)[C@@H](CO)N2Cc1cccc(F)c1 | nt | 1 | -52 | nt | nt | nt | nt | nt
CO[C@H]1CN(C)C(=O)c2ccc(NC(=O)C3CC3)cc2OC[C@@H](C)N(Cc2nccs2)C[C@H]1C | 50 | 2 | nt | 0 | nt | nt | nt | nt
C[C@H]1CN([C@@H](C)CO)S(=O)(=O)c2ccc(C3=CCCC3)cc2O[C@H]1CN(C)S(=O)(=O)c1ccc(F)cc1 | 121* | 0 | -46 | -28 | 106* | 90 | 16 | 1
C[C@@H]1CN([C@@H](C)CO)C(=O)c2cc(NC(=O)Nc3cccc4ccccc34)ccc2O[C@@H](C)CCCCO[C@H]1CN(C)CC1CCCCC1 | 121 | 0 | -72 | nt | nt | nt | nt | nt
COc1ccc(S(=O)(=O)N(C)CC(=O)Nc2cccc(SC)c2)cc1C | nt | nt | nt | -1 | nt | nt | nt | nt
COCC(=O)N1[C@H](CO)[C@@H](c2ccc(C#CCC3CCCC3)cc2)[C@@H]1C#N | 60 | -1 | -9 | nt | nt | nt | nt | nt
CN(C)CC#Cc1cccc(-c2nc(C(=O)N3CCN(Cc4ccccc4)CC3)cc3c2[C@H](CCO)N(S(=O)C(C)(C)C)C3)c1 (stereo not given in full) | nt | nt | -14 | nt | nt | nt | nt | nt
C[C@H]1CN([C@@H](C)CO)S(=O)(=O)c2ccc(C#CC3CC3)cc2O[C@H]1CN(C)C(=O)C1CCCCC1 | 100* | 1 | -38 | nt | 106* | 84 | 13 | 51*
COc1cccc2c1oc(=O)c1c(NC(C)=O)nc(-c3cccs3)nc12 | nt | nt | nt | -1 | nt | nt | nt | nt
COCCNC(=O)C[C@H]1CC[C@@H]2[C@@H](COc3ccc(NC(C)=O)cc3C(=O)N2C)O1 | 69 | 0 | -64 | nt | nt | nt | nt | nt
C[C@@H]1CN([C@@H](C)CO)C(=O)c2cc(C#Cc3ccccc3)cnc2O[C@H]1CN(C)S(=O)(=O)c1ccccc1F | 90 | nt | -66 | 0 | nt | nt | nt | nt
C[C@H]1CN([C@@H](C)CO)S(=O)(=O)c2ccc(-c3ccncc3)cc2O[C@H]1CN(C)C(=O)c1ccc2c(c1)OCO2 | 102* | -2 | -51 | -1 | 103* | 89 | 24 | 44*
CO[C@@H]1CN(C)C(=O)c2cc(NS(=O)(=O)c3cn(C)cn3)ccc2OC[C@@H](C)N(C)C[C@@H]1C | -15 | -2 | 5 | nt | nt | nt | nt | nt
Cc1ccc(S(=O)(=O)Nc2ccc3c(c2)C(=O)N([C@@H](C)CO)C[C@@H](C)[C@H](CN(C)C(=O)NC2CCCCC2)OCCCC[C@H](C)O3)cc1 | 114* | -3 | -51 | nt | 92 | -32 | -20 | -16
C[C@H]1CN([C@@H](C)CO)C(=O)Cc2cc(NC(=O)Nc3ccccc3)ccc2O[C@@H]1CN(C)Cc1ccc(C(=O)Nc2ccccc2N)cc1 | nt | 0 | nt | nt | nt | nt | nt | nt
CCS(=O)(=O)N1CCCCN2[C@H](CO)[C@H](c3ccc(C#Cc4ccccn4)cc3)[C@@H]2C1 | 64 | -1 | 17 | nt | nt | nt | nt | nt
C[C@@H]1CCCCO[C@H](CN(C)Cc2ccccc2)[C@@H](C)CN([C@@H](C)CO)C(=O)c2cc(NC(=O)c3ccncc3)ccc2O1 | 98* | -1 | -13 | 3 | 16 | -36 | -18 | -25
COc1ccccc1-c1ccc([C@@H]2[C@@H](C#N)N(C(=O)C3CCC3)[C@H]2CO)cc1 | 49 | 0 | 4 | nt | nt | nt | nt | nt
C[C@@H]1CN([C@H](C)CO)C(=O)Cc2cc(NC(=O)c3ccncc3)ccc2O[C@H]1CN(C)Cc1ccc(Oc2ccccc2)cc1 | 105* | 0 | -17 | 0 | 109* | 36 | 4 | 103*
CN1C(=O)c2cc(NC(=O)c3cc(F)cc(F)c3)ccc2OC[C@H]2O[C@H](CC(=O)O)CC[C@H]21 | 16 | 0 | -3 | nt | nt | nt | nt | nt
CO[C@H]1CN(C)C(=O)c2ccc(NC(=O)Nc3cc(F)ccc3F)cc2OC[C@@H](C)N(C(=O)c2cnccn2)C[C@H]1C | 14 | -1 | -43 | 0 | nt | nt | nt | nt
C[C@@H]1CN([C@@H](C)CO)C(=O)c2cc(C#CC3CCCCC3)cnc2O[C@@H]1CN(C)C(=O)NC1CCCC1 | 100* | -3 | -51 | -3 | 107* | 75 | 33 | 100*
CC(=O)N(C)C[C@H]1Oc2cc(-c3ccccc3F)ccc2S(=O)(=O)N([C@@H](C)CO)C[C@H]1C | -4 | 1 | 35 | -1 | nt | nt | nt | nt
Cc1ccc(S(=O)(=O)Nc2ccc3c(c2)C(=O)N([C@H](C)CO)C[C@@H](C)[C@@H](CN(C)Cc2ccc(Cl)c(Cl)c2)O3)cc1 | ? | -1 | -2 | 0 | 95* | 56 | 65* | 105*
C[C@@H]1CCCCO[C@H](CN(C)S(=O)(=O)c2ccc(Cl)cc2)[C@@H](C)CN([C@@H](C)CO)C(=O)c2cc(NC(=O)Nc3ccc(C(F)(F)F)cc3)ccc2O1 | ? | 3 | -88* | nt | 106* | 110* | 28 | 34*
C[C@H](CO)N1C[C@H](C)[C@H](CN(C)C(=O)Nc2ccc3c(c2)OCO3)OCCCC[C@H](C)Oc2ccc(NC(=O)NC3CCCCC3)cc2C1=O | 110* | 2 | -16 | 0 | 105* | 83 | -20 | -16
CC=Cc1ccc2n(c1=O)C[C@H]1[C@H](CO)[C@@H](C(=O)NCCCN(C)C)[C@@H]2N1C(=O)c1ccccc1 (mixture of isomers) | nt | 4 | 69 | nt | nt | nt | nt | nt
O=C(NC[C@H]1[C@H](c2ccccc2)[C@@H](CO)N1Cc1ccccn1)C1CCCC1 | -65 | 4 | 3 | nt | nt | nt | nt | nt
COc1cccc(C#Cc2ccc([C@@H]3[C@H](C#N)N(C(=O)C4CC4)[C@H]3CO)cc2)c1 | ? | -2 | -40 | nt | 94 | 112* | 8 | 25*
C[C@H]1CCCCO[C@H](CN(C)C(=O)Cc2ccccc2)[C@@H](C)CN([C@@H](C)CO)C(=O)c2cc(NC(=O)Nc3ccccc3)ccc2O1 | 99* | 0 | -45 | 0 | 109* | 52 | 28 | 8
